# Test results as given in ChEMBL document CHEMBL2311457, “Identification of bacteria-selective threonyl-tRNA synthetase substrate inhibitors by structure-based design” (J Med Chem, 2013).
# How the values were obtained:
# Threonine--tRNA ligase = biological target: T1, Threonine--tRNA ligase (Yersinia pestis, UniProt Q8ZDW5); test: Binding affinity to Yersinia pestis ThrRS by coupled spectrophotometry
# T1 sequence (Q8ZDW5 whole entry): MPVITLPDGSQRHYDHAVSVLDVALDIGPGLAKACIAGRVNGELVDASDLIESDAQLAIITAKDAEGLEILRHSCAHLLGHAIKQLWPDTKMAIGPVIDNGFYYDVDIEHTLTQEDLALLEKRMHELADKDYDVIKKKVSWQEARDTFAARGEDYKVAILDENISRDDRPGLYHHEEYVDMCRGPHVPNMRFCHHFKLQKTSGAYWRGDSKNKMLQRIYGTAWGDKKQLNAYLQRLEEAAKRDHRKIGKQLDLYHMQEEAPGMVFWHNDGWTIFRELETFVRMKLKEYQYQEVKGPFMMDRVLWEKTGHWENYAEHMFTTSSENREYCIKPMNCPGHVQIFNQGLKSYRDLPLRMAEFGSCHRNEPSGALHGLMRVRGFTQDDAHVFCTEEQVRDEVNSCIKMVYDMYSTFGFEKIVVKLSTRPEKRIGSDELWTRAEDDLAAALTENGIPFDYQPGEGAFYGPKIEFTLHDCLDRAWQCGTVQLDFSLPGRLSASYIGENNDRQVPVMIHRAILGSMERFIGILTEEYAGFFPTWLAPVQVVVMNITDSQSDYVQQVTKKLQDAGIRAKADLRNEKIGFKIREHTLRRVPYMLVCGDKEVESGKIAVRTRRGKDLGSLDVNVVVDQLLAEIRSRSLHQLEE
# Procedure, shortened: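 Coupled spectrophotometric (MESG) readout of pyrophosphate release during adenylation; L-serine 200 mM as surrogate substrate, 4 mM ATP, 5 nM enzyme, Tris pH 7.6, MgCl₂, KCl, DTT, 2% DMSO. Inhibitor 16-point 2-fold series, 50 μM–1.5 nM, normalised to no-inhibitor and no-enzyme controls. IC50 from 4-parameter fit; Ki by bisubstrate Cheng–Prusoff.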
# [1] = Binding affinity to Escherichia coli ThrRS by coupled spectrophotometry
# Procedure, shortened: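 Coupled spectrophotometric assay following pyrophosphate released during ATP-dependent adenylation, read out through MESG with inorganic pyrophosphatase and purine nucleoside phosphorylase. Buffer was 60 mM Tris pH 7.6, 10 mM MgCl₂, 20 mM KCl, 0.5 mM DTT, 2% DMSO, with 4 mM ATP, 200 mM L-serine as surrogate substrate and 5 nM enzyme.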
# Escherichia coli [2] = test: Antimicrobial activity against wild type Escherichia coli ATCC 25922 measured after overnight incubation by alamarBlue assay; assay type: functional
# Procedure, shortened: (§1)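 Broth microdilution per CLSI; DMSO stocks at 6.4 mg/mL, serially diluted and added 1:50 to inoculated medium for final 0.063–128 μg/mL. Inoculum about 5 × 10⁵ CFU/mL, checked by plating. Overnight at 37 °C; H. influenzae grown in Haemophilus test medium broth with 5% CO₂. alamarBlue added for 1 h; MIC read as the lowest concentration with no visible color change.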
# [3] = test system: Burkholderia thailandensis; test: Antimicrobial activity against isogenic amrAB-oprA/bpeAB-oprB double knockout Burkholderia thailandensis E264 measured after overnight incubation by alamarBlue assay; assay type: functional
# [4] = test system: Burkholderia thailandensis; test: Antimicrobial activity against wild type Burkholderia thailandensis E264 measured after overnight incubation by alamarBlue assay; assay type: functional
# [5] = Binding affinity to Burkholderia thailandensis ThrRS by coupled spectrophotometry
# Escherichia coli [6] = test: Antimicrobial activity against Escherichia coli BAS849 expressing Imp Thr332-Tyr354 deletion mutant measured after overnight incubation by alamarBlue assay; assay type: functional
# Haemophilus influenzae = test: Antimicrobial activity against wild type Haemophilus influenzae ATCC 31517 measured after overnight incubation by alamarBlue assay; assay type: functional; procedure, shortened: as §1
# Escherichia coli [7] = test: Antimicrobial activity against Escherichia coli BW25113 expressing TolC Leu13-Ala480 deletion mutant measured after overnight incubation by alamarBlue assay; assay type: functional
# [8] = biological target: T2, Threonine--tRNA ligase 1, cytoplasmic (Homo sapiens, UniProt P26639); test: Binding affinity to human cytoplasmic ThrRS by coupled spectrophotometry
# T2 sequence (P26639 whole entry): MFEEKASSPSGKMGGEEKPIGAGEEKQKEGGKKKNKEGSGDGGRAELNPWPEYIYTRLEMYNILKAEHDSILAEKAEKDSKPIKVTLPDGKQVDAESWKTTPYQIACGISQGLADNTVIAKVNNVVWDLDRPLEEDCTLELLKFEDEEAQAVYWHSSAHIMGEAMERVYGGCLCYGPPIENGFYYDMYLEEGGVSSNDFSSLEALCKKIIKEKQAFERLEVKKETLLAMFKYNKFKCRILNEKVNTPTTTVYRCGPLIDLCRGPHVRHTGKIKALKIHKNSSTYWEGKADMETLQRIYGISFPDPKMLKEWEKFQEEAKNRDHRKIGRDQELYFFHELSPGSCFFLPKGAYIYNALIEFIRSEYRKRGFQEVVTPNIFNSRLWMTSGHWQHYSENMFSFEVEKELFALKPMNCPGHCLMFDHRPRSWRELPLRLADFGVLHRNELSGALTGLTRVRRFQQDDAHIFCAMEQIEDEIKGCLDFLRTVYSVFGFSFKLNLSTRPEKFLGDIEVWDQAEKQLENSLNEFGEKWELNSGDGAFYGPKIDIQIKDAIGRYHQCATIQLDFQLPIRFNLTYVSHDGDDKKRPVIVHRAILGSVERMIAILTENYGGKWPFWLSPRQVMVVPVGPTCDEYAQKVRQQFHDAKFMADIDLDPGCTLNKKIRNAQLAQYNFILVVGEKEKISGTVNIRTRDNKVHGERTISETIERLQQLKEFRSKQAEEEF
Compound,Ki (Threonine--tRNA ligase),Ki [1],MIC (Escherichia coli [2]),MIC [3],MIC [4],Ki [5],MIC (Escherichia coli [6]),MIC (Haemophilus influenzae),MIC (Escherichia coli [7]),Ki [8]
C[C@@H](N)[C@H](N)C(=O)NS(=O)(=O)/C=C/c1cccc(-c2cc(N)ncn2)c1,> 50000 nM,> 50000 nM,–,–,–,–,–,–,–,–
C[C@@H](O)[C@H](N)C(=O)NS(=O)(=O)OC[C@@H]1O[C@H](n2cnc3c(N)ncnc32)[C@@H](O)[C@H]1O,9.8 nM,13.1 nM,> 128 µg/mL,64 µg/mL,> 128 µg/mL,2.8 nM,> 128 µg/mL,> 128 µg/mL,> 128 µg/mL,–
C[C@@H](O)[C@H](N)C(=O)NS(=O)(=O)c1cccc(-c2ccc3c(N)ncnc3c2)c1,2.2 nM,2.9 nM,> 128 µg/mL,8 µg/mL,> 128 µg/mL,0.9 nM,> 128 µg/mL,16 µg/mL,64 µg/mL,–
C[C@@H](O)[C@H](N)C(=O)NS(=O)(=O)c1cccc(-c2ccc3c(N)nc(N)nc3c2)c1,8.2 nM,10.7 nM,> 128 µg/mL,4 µg/mL,> 128 µg/mL,2.9 nM,> 128 µg/mL,32 µg/mL,64 µg/mL,–
C[C@@H](O)[C@H](N)C(=O)NS(=O)(=O)c1cccc(-c2ccc3c(N)nc(Cl)nc3c2)c1,0.7 nM,0.8 nM,> 128 µg/mL,32 µg/mL,> 128 µg/mL,0.3 nM,128 µg/mL,8 µg/mL,16 µg/mL,–
Cc1nc(N)c2ccc(-c3cccc(S(=O)(=O)NC(=O)[C@@H](N)[C@@H](C)O)c3)cc2n1,9.3 nM,17.2 nM,–,–,–,12.2 nM,–,–,–,–
C[C@@H](O)[C@H](N)C(=O)NS(=O)(=O)c1cccc(-c2ccc3c(N)nc(Cl)cc3c2)c1,25 nM,20 nM,–,–,–,23 nM,–,–,–,–
C[C@@H](O)[C@H](N)C(=O)NS(=O)(=O)c1cccc(-c2ccc3c(N)nccc3c2)c1,115 nM,90 nM,–,–,–,89 nM,–,–,–,–
C[C@@H](O)[C@H](N)C(=O)NS(=O)(=O)c1ccc2ccc(-c3cc(N)ncn3)cc2c1,2 nM,2.7 nM,> 128 µg/mL,4 µg/mL,> 128 µg/mL,0.7 nM,> 128 µg/mL,4 µg/mL,64 µg/mL,–
C[C@@H](O)[C@H](N)C(=O)NS(=O)(=O)/C=C/c1cccc(-c2cc(N)ncn2)c1,1.8 nM,2.7 nM,> 128 µg/mL,32 µg/mL,> 128 µg/mL,1.1 nM,> 128 µg/mL,8 µg/mL,64 µg/mL,–
C[C@@H](O)[C@H](N)C(=O)NS(=O)(=O)c1ccc2ccc(-c3ncnc4[nH]ccc34)cc2c1,1.8 nM,2.4 nM,> 128 µg/mL,32 µg/mL,> 128 µg/mL,0.6 nM,> 128 µg/mL,16 µg/mL,16 µg/mL,–
C[C@@H](O)[C@H](N)C(=O)NS(=O)(=O)N1CCc2ccc(-c3ncnc4[nH]ccc34)cc2C1,5.7 nM,9.5 nM,–,–,–,4 nM,–,–,–,–
C[C@@H](O)[C@H](N)C(=O)NS(=O)(=O)c1cccc(-c2ccc3c(c2)CNC3=O)c1,3.9 nM,7.7 nM,–,–,–,7.4 nM,–,–,–,–
C[C@@H](O)[C@H](N)C(=O)NS(=O)(=O)c1cccc(-c2ccc3[nH]nc(Cl)c3c2)c1,39 nM,52 nM,–,–,–,77 nM,–,–,–,–
C[C@@H](O)[C@H](N)C(=O)NS(=O)(=O)c1ccc(Oc2ccccc2)cc1,33100 nM,36500 nM,–,–,–,193000 nM,–,–,–,–
Cc1n[nH]c2ccc(-c3cccc(S(=O)(=O)NC(=O)[C@@H](N)[C@@H](C)O)c3)cc12,83 nM,127 nM,–,–,–,143 nM,–,–,–,–
C[C@@H](O)[C@H](N)C(=O)NS(=O)(=O)c1cccc(-c2ccc3[nH]ncc3c2)c1,132 nM,182 nM,–,–,–,164 nM,–,–,–,> 50000 nM
C[C@@H](O)[C@H](N)C(=O)NCc1cccc(-c2ccc3c(N)nc(Cl)nc3c2)c1,436 nM,329 nM,–,–,–,140 nM,–,–,–,–
C[C@@H](O)[C@H](N)C(=O)NNc1cccc(-c2ccc3c(N)nc(Cl)nc3c2)c1,70 nM,136 nM,–,–,–,34 nM,–,–,–,–
C[C@@H](O)[C@H](N)CNS(=O)(=O)c1cccc(-c2ccc3c(N)nc(Cl)nc3c2)c1,> 50000 nM,> 50000 nM,–,–,–,–,–,–,–,> 50000 nM
C[C@@H](O)[C@H](N)C(=O)N(C)S(=O)(=O)c1cccc(-c2ccc3c(c2)CNC3=O)c1,> 50000 nM,> 50000 nM,–,–,–,–,–,–,–,> 50000 nM
CC[C@@H](O)[C@H](N)C(=O)NS(=O)(=O)/C=C/c1cccc(-c2cc(N)ncn2)c1,2.7 nM,4.3 nM,–,–,–,14.1 nM,–,–,–,–
CC(C)[C@@H](O)[C@H](N)C(=O)NS(=O)(=O)/C=C/c1cccc(-c2cc(N)ncn2)c1,22.5 nM,32.4 nM,–,–,–,588 nM,–,–,–,–
C[C@@H](O)[C@H](O)C(=O)NS(=O)(=O)/C=C/c1cccc(-c2cc(N)ncn2)c1,> 50000 nM,> 50000 nM,–,–,–,–,–,–,–,> 50000 nM
